Where a SMILES comes first, the peptide text is derived from it. [ ]: non-standard residue; d: D form. dDap = NC[C@@H](N)C(=O)O; Dap = NC[C@H](N)C(=O)O
What was measured:
[1] = Inhibition of alpha-dicarbonyls-induced advanced glycation end product formation assessed as protection against MG-induced loss of bovine pancreatic RNaseA enzyme activity after 48 hrs […]; assay type: physicochemical; design: concentration or dose not given beside the values; settings: cattle
In short: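 RNase A was pre-incubated with equimolar MG ± scavenger at 37 °C, pH 7.4. The glycated enzyme (10 µg/mL) was added to a methylene blue–yeast RNA solution (600 µg/mL RNA working concentration), and remaining activity was compared with control.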

[2] = Inhibition of alpha-dicarbonyls-induced advanced glycation end product formation assessed as protection against 100 eq. MG-induced insulin degradation at 3.75 mM after 24 hrs by RP-HPLC; design: scale not given: the % may be the effect or the level left; settings: 3750 µM
[3] = Cytotoxicity in human EAhy926 cells assessed as viable cells at 1 mM after 48 hrs by MTT assay
[4] = Cytoprotective activity against MG-induced cytotoxicity in human EAhy926 cells assessed as viable cells at 1 mM after 48 hrs by MTT assay; settings: EA.hy 926
[5] = Inhibition of alpha-dicarbonyls-induced advanced glycation end product formation assessed as protection against 10 eq. MG-induced insulin degradation at 3.75 mM after 24 hrs by RP-HPLC; assay type: physicochemical; design: scale not given: the % may be the effect or the level left; settings: 3750 µM
In short: (§1)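 Human insulin (34 µM) was incubated in 10 mM phosphate pH 7.4 with 0.1 M NaCl at 37 °C with MG, ± scavenger at 1.1 mol equiv relative to MG. The standard condition was MG 3.4 mM (100 equiv) with scavenger 3.75 mM for 24 h. Remaining intact insulin was quantified by C18 RP-HPLC (TFA water/acetonitrile gradient) against the insulin-alone control.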

[6] = Inhibition of alpha-dicarbonyls-induced advanced glycation end product formation assessed as protection against MG-induced insulin degradation at 3.75 mM after 5 days by RP-HPLC; assay type: physicochemical; design: scale not given: the % may be the effect or the level left; settings: 120 h, 3750 µM; in short: as §1
[7] = Inhibition of alpha-dicarbonyls-induced advanced glycation end product formation assessed as protection against 5 eq. MG-induced insulin degradation at 3.75 mM after 24 hrs by RP-HPLC; assay type: physicochemical; design: scale not given: the % may be the effect or the level left; settings: 3750 µM; in short: as §1
[8] = Inhibition of alpha-dicarbonyls-induced advanced glycation end product formation assessed as protection against 100 eq. MG-induced insulin degradation at 3.75 mM after 24 hrs by RP-HPLC; assay type: physicochemical; design: scale not given: the % may be the effect or the level left; settings: 3750 µM; in short: as §1
[9] = Inhibition of alpha-dicarbonyls-induced advanced glycation end product formation assessed as protection against MG-induced insulin degradation at 3.75 mM after 7 days by RP-HPLC; assay type: physicochemical; design: scale not given: the % may be the effect or the level left; settings: 168 h, 3750 µM; in short: as §1
[10] = Inhibition of alpha-dicarbonyls-induced advanced glycation end product formation assessed as protection against MG-induced insulin degradation at 3.75 mM after 2 days by RP-HPLC; assay type: physicochemical; design: scale not given: the % may be the effect or the level left; settings: 48 h, 3750 µM; in short: as §1
[11] = Inhibition of alpha-dicarbonyls-induced advanced glycation end product formation assessed as protection against MG-induced loss of human glyoxalase1 enzyme activity after 48 hrs […]; assay type: physicochemical; design: scale not given: the % may be the effect or the level left; settings: 24 h; in the assay text read “24 hrs” for “48 hrs”
In short: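 Human glyoxalase I was pre-incubated with equimolar MG ± scavenger. Substrate hemithioacetal was formed from 2 mM MG and 2 mM reduced glutathione in 50 mM sodium phosphate pH 6.6 (20 min, 37 °C; ~600 µM) and equilibrated 15 min. Enzyme was then added, and S-D-lactoylglutathione formation was followed at 240 nm. One unit = 1 µmol per min.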

[12] = Mutagenic activity in Salmonella Typhimurium at 0.1 to 10 uM after 60 hrs by Ames test in absence of human S9 fraction; assay type: toxicity; settings: salmonella enterica subsp. enterica serovar typhimurium, s9, 60 h
In short: (§2)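 Ames assay used a mix of S. typhimurium TA7001–TA7006 and, separately, TA98. Test substance (10, 1, 0.1 µM; alone or with MG; MG alone 10 µM) was incubated ± human liver S9 at 37 °C for 90 min, then in indicator medium for 60 h. Positive controls were 2-aminoanthracene, 4-nitroquinoline N-oxide and 2-nitrofluorene; solvent was the negative control. Duplicate experiments, 48 wells per point.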

[13] = Mutagenic activity in Salmonella Typhimurium TA98 at 0.1 to 10 uM after 60 hrs by Ames test in presence of human S9 fraction; assay type: toxicity; settings: salmonella enterica subsp. enterica serovar typhimurium, s9, 60 h; in short: as §2
[14] = Mutagenic activity in Salmonella Typhimurium at 0.1 to 10 uM after 60 hrs by Ames test in presence of human S9 fraction; assay type: toxicity; settings: salmonella enterica subsp. enterica serovar typhimurium, s9, 60 h; in short: as §2
[15] = Mutagenic activity in Salmonella Typhimurium at 0.1 to 10 uM after 60 hrs by Ames test in absence of human S9 fraction and in presence of MG; assay type: toxicity; settings: salmonella enterica subsp. enterica serovar typhimurium, s9, 60 h; in short: as §2
[16] = Inhibition of alpha-dicarbonyls-induced advanced glycation end product formation assessed as protection against MG-induced human glyoxalase1 degradation after 24 hrs by […]; assay type: physicochemical
In short: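 Human glyoxalase I was incubated with MG (protein/MG 1/1) ± scavenger (1.1 or 2.2 equiv) at 37 °C, pH 7.4, for 24 h, then stored at −20 °C. Mobility shift was analysed by non-denaturing PAGE.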

[17] = Mutagenic activity in Salmonella Typhimurium TA98 at 0.1 to 10 uM after 60 hrs by Ames test in presence of human S9 fraction and MG; assay type: toxicity; settings: salmonella enterica subsp. enterica serovar typhimurium, s9, 60 h; in short: as §2
[18] = Inhibition of alpha-dicarbonyls-induced advanced glycation end product formation assessed as protection against MG-induced chicken lysozyme degradation after 48 hrs by SDS-PAGE; assay type: physicochemical
In short: (§3)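 Protein stock (10–15 mg/mL in phosphate buffer) was incubated with MG ± scavenger at 37 °C, pH 7.4, for 48 h, then stored at −20 °C until SDS–PAGE. For RNase A, MG was equimolar to protein and scavenger was 1.1 mol per mol MG.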

[19] = Inhibition of alpha-dicarbonyls-induced advanced glycation end product formation assessed as protection against MG-induced bovine pancreatic RNaseA degradation after 48 hrs by SDS-PAGE; assay type: physicochemical; settings: cattle; in short: as §3
[20] = Mutagenic activity in Salmonella Typhimurium TA98 at 0.1 to 10 uM after 60 hrs by Ames test in absence of human S9 fraction and in presence of MG; assay type: toxicity; settings: salmonella enterica subsp. enterica serovar typhimurium, s9, 60 h; in short: as §2
[21] = Mutagenic activity in Salmonella Typhimurium TA98 at 51.7 uM after 60 hrs by Ames test in presence of human S9 fraction; settings: salmonella enterica subsp. enterica serovar typhimurium, s9, 60 h
[22] = Mutagenic activity in Salmonella Typhimurium at 51.7 uM after 60 hrs by Ames test in presence of human S9 fraction; settings: salmonella enterica subsp. enterica serovar typhimurium, s9, 60 h

Activity [2] [%]	Structure (SMILES)	viability at 1000 µM [3] [%]	viability at 1000 µM [4] [%]	other results
66	NC[C@@H](N)C(=O)N[C@H](Cc1ccccc1)C(=O)O			Activity [1]: 70%
69	NC[C@H](N)C(=O)NCCC(=O)O			
74	NC[C@@H](N)C(=O)N[C@@H](Cc1ccc(C(F)(F)F)cc1)C(=O)O			
83	CC(C)C[C@H](NC(=O)[C@H](N)CN)C(=O)O			Activity [5]: 90%; Activity [6]: 85%; Activity [7]: 90%; Activity [8]: 83%; Activity [9]: 88%; Activity [10]: 88%
91	CCCC[C@H](NC(=O)[C@H](N)CN)C(=O)O			
87	CC(C)C[C@H](NC(=O)[C@@H](N)CN)C(=O)O	78	69	Activity [1]: 94%; Activity [11]: 96%; Activity [12]: Non-toxic; Activity [13]: Non-toxic; Activity [14]: Non-toxic; Activity [15]: Non-toxic; Activity [16]: Active; Activity [17]: Non-toxic; Activity [18]: Active; Activity [19]: Active; Activity [20]: Non-toxic
61	NC[C@@H](N)C(=O)N[C@H](CC(=O)O)C(=O)O			
84	CC(C)C[C@@H](NC(=O)[C@H](N)CN)C(=O)O			
67	NC[C@H](N)C(=O)NCC(=O)O (H-[Dap]-Gly-OH)	57	54	Activity [1]: 86%
75	CC[C@H](C)[C@H](NC(=O)[C@@H](N)CN)C(=O)O (H-[Dap]-Ile-OH)	86	79	Activity [1]: 91%
71	CC(C)[C@H](NC(=O)[C@@H](N)CN)C(=O)O (H-[Dap]-Val-OH)	96	93	Activity [1]: 91%; Activity [18]: Active; Activity [19]: Active
71	C[C@@H](NC(=O)[C@H](N)CN)C(=O)O (H-[dDap]-[dA]-OH)	72	71	Activity [1]: 87%
53	NC[C@@H](N)C(=O)NC(Cc1ccc(F)cc1)C(=O)O (mixture of isomers)			

Further lines, the compound ahead of its results:

Structure (SMILES)	Activity [2] [%]	viability at 1000 µM [3] [%]	viability at 1000 µM [4] [%]	other results
NCCCC[C@H](NC(=O)[C@H](N)CN)C(=O)O		81	43	
CCCC[C@H](NC(=O)[C@@H](N)CN)C(=O)O		94	74	
CC(C)C[C@@H](NC(=O)[C@@H](N)CN)C(=O)O		87	71	
NC[C@H](N)C(=O)N[C@@H](Cc1ccccc1)C(=O)O		78	67	
NCC(N)C(=O)O (stereo not given)	98			Activity [1]: 20%
NC[C@H](N)C(=O)N1CCC[C@H]1C(=O)O (H-[Dap]-Pro-OH)	77			
NCCC(N)C(=O)O (racemic)	40			
CC(C)(S)C(N)C(=O)O (racemic) [DL-PENICILLAMINE]	69	86	61	
CCCCCCCCCCCCCCCCOC(=O)[C@H](CC(C)C)NC(=O)C(N)CN (single isomer, unassigned)	74	23	33	
NCC(N)C(=O)O (single isomer, unassigned) [DIAMINOPROPANOIC ACID]		81	67	
Nc1ccc2cc3ccccc3cc2c1 [2-AMINOANTHRACENE]				Activity [21]: Toxic; Activity [22]: Toxic
N=C(N)NCCC[C@H](N)C(=O)O [ARGININE]	18			
NCCC(=O)N[C@@H](Cc1cnc[nH]1)C(=O)O [CARNOSINE]	0	97	54	
N[C@@H](CS)C(=O)O [CYSTEINE]	69			
NCCCC[C@H](N)C(=O)O [LYSINE]	0			
CN(C)C(=N)N=C(N)N [METFORMIN]	11	84	53	
N=C(N)NN [PIMAGEDINE]	85	94	75	Activity [1]: 70%
Cc1ncc(CO)c(CN)c1O [PYRIDOXAMINE]	14	92	32	

Source: ChEMBL document CHEMBL1152496, “N-Terminal 2,3-diaminopropionic acid (Dap) peptides as efficient methylglyoxal scavengers to inhibit advanced glycation endproduct (AGE) formation” (Bioorg Med Chem, 2009)
